Measurements collected from several papers.
XDH: Xanthine dehydrogenase/oxidase (XDH, Bos taurus, UniProt P80457)
Adra1b: Alpha-1B adrenergic receptor (Adra1b, Rattus norvegicus, UniProt P15823)
NT5E: 5'-nucleotidase (NT5E, Homo sapiens, UniProt P21589)

Oc1ncnc2[nH]ncc12 has an inhibition of > 90% (XDH; enzyme activity; inhibitor; 25 µg/mL).
With NC/C(=C\F)COc1cccc(Cn2c(=S)[nH]c(=O)c3[nH]cnc32)c1 the inhibition was < 50% (Adra1b; ligand displacement; radioligand; 10 µM).
COCCOCCOCCNC(=O)c1sc2nc(-c3ccccc3)cc(C(F)(F)F)c2c1N gave an inhibition of -9% (NT5E; enzyme activity; inhibitor; 10 µM).
O=C(O[C@@H]1COC(=O)c2cc(O)c(O)c(O)c2-c2c(cc(O)c(O)c2O)C(=O)O[C@H]1[C@@H]1OC(=O)c2cc(O)c(O)c(O)c2-c2c(O)c(O)c(O)c3c2C(=O)O[C@H]1[C@@H]3O)c1cc(O)c(O)c(O)c1 gave an inhibition of 29.8% (XDH; enzyme activity; inhibitor; 25 µg/mL).
The inhibition of O=C(O)CCc1nccc2c3ccccc3n(Cc3ccc(Br)c4ccccc34)c12 is reported as 16.4% (XDH; enzyme activity; inhibitor; absorbance; 10 µM).
N#Cc1c(C(F)(F)F)cc(-c2ccccc2)nc1SCC(=O)Nc1ccccc1 gave an inhibition of 16% (NT5E; enzyme activity; inhibitor; 10 µM).
C#Cc1cc(-c2cc(Nc3nc(N[C@@H](C)c4ccc(F)cn4)ncc3Cl)n[nH]2)ccc1C=O gave an inhibition of 92% (Mitogen-activated protein kinase kinase kinase kinase 5 (MAP4K5, Homo sapiens, UniProt Q9Y4K4); enzyme activity; inhibitor; 0.2 µM).
The inhibition of Cc1cc(O)c(-c2ccc([C@@H](C)CN(C)C)cc2)c2c1[nH]c(=O)c1sccc12 is reported as -1.62% (Cyclin-dependent kinase 13 (CDK13, Homo sapiens, UniProt Q14004); enzyme activity; inhibitor; 0.1 µM).
O=C(O)/C=C/c1nccc2c3ccccc3n(Cc3ccc(Br)c4ccccc34)c12 gave an inhibition of 17.8% (XDH; enzyme activity; inhibitor; absorbance; 10 µM).
The inhibition of Cc1cccc(NC(=O)c2sc3nc(C)cc(C)c3c2N)n1 is reported as -21% (NT5E; enzyme activity; inhibitor; 10 µM).
With O=C(NS(=O)(=O)c1ccccc1)c1cc2ccccc2n1Cc1ccc(C2CC2)c2ccccc12 the inhibition was 2.49% (XDH; enzyme activity; inhibitor; absorbance; 10 µM).
For CCN1/C(=C/C(C)=O)Sc2ccc(F)cc21, the inhibition was 4.13% (Adra1b; ligand displacement; radioligand; 10 µM).
